From ChEMBL document CHEMBL4371052, “Diarylcarbonates are a new class of deubiquitinating enzyme inhibitor” (Bioorg Med Chem Lett, 2019)
Activity calls are given as the source filed them.

What was measured:
[1] = biological target: T1, Ubiquitin carboxyl-terminal hydrolase 19 (Homo sapiens) (UniProt O94966); experiment: Inhibition of USP19 in HEK293T cell lysates at 25 uM using HA-tagged vinyl-sulfone as substrate preincubated for 19 to 60 mins followed by substrate addition and measured after 19 to 25 mins by Western blot analysis; assay type: subcellular; conditions: Lysate
T1 sequence (whole entry): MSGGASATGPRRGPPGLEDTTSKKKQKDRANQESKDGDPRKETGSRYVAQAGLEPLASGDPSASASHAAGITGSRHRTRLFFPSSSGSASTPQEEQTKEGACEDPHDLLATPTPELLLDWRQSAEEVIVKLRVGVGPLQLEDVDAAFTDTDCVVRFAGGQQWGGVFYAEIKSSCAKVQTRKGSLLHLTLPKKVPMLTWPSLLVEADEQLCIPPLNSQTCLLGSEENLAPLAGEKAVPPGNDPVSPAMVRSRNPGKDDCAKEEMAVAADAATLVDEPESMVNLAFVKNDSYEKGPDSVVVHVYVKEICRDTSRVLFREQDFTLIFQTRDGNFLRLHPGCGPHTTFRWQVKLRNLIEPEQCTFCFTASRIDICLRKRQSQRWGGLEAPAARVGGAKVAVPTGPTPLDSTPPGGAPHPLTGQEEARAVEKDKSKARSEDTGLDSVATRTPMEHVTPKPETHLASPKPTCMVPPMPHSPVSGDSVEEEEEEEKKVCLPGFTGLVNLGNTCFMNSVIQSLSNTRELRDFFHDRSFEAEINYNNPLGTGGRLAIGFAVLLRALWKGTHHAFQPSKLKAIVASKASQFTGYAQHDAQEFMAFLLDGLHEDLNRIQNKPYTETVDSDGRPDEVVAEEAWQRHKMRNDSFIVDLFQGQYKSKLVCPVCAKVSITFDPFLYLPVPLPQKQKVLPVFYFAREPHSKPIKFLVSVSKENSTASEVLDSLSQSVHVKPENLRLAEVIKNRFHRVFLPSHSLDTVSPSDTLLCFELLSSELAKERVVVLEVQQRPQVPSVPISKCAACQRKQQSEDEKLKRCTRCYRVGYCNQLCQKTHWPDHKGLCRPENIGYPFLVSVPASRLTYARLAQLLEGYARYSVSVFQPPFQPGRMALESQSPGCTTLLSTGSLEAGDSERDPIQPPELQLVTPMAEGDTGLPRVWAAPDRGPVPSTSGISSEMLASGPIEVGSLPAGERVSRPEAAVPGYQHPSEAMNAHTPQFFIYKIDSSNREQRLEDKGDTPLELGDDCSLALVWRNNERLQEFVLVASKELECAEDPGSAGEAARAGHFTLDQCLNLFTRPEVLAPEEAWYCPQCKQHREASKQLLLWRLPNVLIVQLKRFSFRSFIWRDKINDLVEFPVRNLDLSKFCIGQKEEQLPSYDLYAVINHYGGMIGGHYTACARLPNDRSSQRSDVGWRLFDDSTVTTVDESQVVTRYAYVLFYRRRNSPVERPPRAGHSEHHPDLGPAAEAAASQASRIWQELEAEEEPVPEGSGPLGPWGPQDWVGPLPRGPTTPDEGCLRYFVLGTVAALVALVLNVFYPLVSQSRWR

[2] = biological target: Ubiquitin carboxyl-terminal hydrolase 7 (Homo sapiens) (UniProt Q93009); experiment: Inhibition of USP7 in HEK293T cell lysates at 25 uM using HA-tagged vinyl-sulfone as substrate preincubated for 19 to 60 mins followed by substrate addition and measured after 19 to 25 mins by Western blot analysis; assay type: subcellular; conditions: Lysate
Chain of Ubiquitin carboxyl-terminal hydrolase 7 (Homo sapiens) (Q93009 whole entry, looked up, the tested form may be a part): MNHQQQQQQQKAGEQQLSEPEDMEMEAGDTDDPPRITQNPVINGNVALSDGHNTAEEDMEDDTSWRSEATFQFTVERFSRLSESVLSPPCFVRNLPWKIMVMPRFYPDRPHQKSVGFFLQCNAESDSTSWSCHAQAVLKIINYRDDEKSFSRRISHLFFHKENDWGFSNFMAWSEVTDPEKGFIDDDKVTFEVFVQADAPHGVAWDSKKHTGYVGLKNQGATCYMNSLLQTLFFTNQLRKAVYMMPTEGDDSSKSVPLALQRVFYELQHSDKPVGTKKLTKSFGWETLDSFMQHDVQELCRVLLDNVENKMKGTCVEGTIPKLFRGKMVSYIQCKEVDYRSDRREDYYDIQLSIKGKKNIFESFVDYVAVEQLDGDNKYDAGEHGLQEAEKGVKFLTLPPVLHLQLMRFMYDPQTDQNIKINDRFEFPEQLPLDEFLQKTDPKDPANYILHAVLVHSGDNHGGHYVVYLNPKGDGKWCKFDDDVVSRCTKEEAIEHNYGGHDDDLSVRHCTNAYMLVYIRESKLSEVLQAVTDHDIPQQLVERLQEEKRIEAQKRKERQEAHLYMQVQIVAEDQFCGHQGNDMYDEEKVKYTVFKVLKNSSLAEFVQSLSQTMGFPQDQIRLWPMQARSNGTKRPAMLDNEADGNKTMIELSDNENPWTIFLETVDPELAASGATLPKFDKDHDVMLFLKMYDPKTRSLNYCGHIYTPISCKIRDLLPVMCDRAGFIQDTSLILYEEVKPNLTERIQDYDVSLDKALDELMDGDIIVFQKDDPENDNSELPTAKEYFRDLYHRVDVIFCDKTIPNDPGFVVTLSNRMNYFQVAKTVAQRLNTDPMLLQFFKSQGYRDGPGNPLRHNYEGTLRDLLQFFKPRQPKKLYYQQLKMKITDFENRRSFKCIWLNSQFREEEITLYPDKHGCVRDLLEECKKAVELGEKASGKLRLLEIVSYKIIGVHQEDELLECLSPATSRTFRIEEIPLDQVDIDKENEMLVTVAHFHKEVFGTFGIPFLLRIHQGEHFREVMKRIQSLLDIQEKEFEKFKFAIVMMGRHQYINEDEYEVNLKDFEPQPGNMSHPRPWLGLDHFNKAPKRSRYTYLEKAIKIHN

[3] = biological target: T1, Ubiquitin carboxyl-terminal hydrolase 19 (Homo sapiens); experiment: Inhibition of USP19 in HEK293T cell lysates at 25 uM using HA-tagged vinyl-sulfone as substrate measured after 2 to 30 mins by Western blot analysis; assay type: subcellular; conditions: Lysate
Outline: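 HEK 293T lysate (1.5 mg/ml) given compound (25 μM) or DMSO at the same time as HA-Ub-VS (1.5 μM). Aliquots withdrawn over time were run on SDS-PAGE and immunoblotted for HA.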

[4] = biological target: Ubiquitin carboxyl-terminal hydrolase 7 (Homo sapiens) (UniProt Q93009); experiment: Inhibition of recombinant His6-tagged USP7 catalytic domain (unknown origin) using Ub-AMC as substrate by fluorescence assay; conditions: TDE = time-dependent effect
Papain (Carica papaya) = biological target: T2, Papain (Carica papaya) (UniProt P00784); experiment: Inhibition of papaya papain at 100 uM using Z-Arg-AMC as substrate preincubated for 30 mins followed by substrate addition by fluorescence assay
T2 sequence (whole entry): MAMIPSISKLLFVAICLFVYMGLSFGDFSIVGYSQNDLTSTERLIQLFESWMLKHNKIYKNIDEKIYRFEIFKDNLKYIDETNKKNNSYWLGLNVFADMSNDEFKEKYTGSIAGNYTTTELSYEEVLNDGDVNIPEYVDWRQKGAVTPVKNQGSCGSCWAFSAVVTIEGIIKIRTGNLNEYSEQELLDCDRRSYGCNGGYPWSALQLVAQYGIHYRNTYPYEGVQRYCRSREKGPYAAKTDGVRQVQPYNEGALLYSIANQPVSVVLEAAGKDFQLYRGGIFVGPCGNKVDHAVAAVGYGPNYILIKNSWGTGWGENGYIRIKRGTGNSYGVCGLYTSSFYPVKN
Outline: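 Enzyme (papain or ficin) preincubated 30 min with inhibitor at 100 μM, then Z-Arg-AMC substrate added at 300 μM; AMC release followed.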

K562 = experiment: Cell cycle arrest in human K562 cells assessed as increase in accumulation at sub G1-phase after 24 hrs by propidium iodide staining based flow cytometry; assay type: functional
Outline: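 K562 cells exposed to compound for 24 h, then analysed for cell cycle by FACS. Sub-G1 cells were counted as apoptotic, with the G1 fraction reported separately.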

[5] = biological target: Ubiquitin carboxyl-terminal hydrolase 7 (Homo sapiens) (UniProt Q93009); experiment: Inhibition of USP7 in human MCF7 cells assessed as accumulation of K48-Ub protein at 50 uM after 4 hrs by Western blot analysis; assay type: cell-based
Outline: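 MCF7 cells exposed to 50 μM compound for 4 h. K48-linked ubiquitin chains were detected by immunoblot.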

NCc1ccc(OC(=O)Oc2ccc3ccccc3c2)cc1
active: inhibition [1] | inhibition [2] | inhibition [4] Tde | Activity (K562) Dose-dependent effect | inhibition [5]
inactive: inhibition [3] | inhibition (Papain (Carica papaya))
